# Screens (PubChem BioAssay)
# NCF1 inh = blocks human p47phox regulatory protein of NADPH oxidases; inhibition, % at 24.7 µM; 0.53% of 220,000 active; AID 1274; P14598; p47phox/p22phox peptide binding, fluorescence polarization, 2 h;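 active means inhibition above about 30%, limit read from the data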;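 further: 0% = p47phox with labelled peptide and 100% = labelled peptide alone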
# Target sequence (P14598 whole entry, looked up): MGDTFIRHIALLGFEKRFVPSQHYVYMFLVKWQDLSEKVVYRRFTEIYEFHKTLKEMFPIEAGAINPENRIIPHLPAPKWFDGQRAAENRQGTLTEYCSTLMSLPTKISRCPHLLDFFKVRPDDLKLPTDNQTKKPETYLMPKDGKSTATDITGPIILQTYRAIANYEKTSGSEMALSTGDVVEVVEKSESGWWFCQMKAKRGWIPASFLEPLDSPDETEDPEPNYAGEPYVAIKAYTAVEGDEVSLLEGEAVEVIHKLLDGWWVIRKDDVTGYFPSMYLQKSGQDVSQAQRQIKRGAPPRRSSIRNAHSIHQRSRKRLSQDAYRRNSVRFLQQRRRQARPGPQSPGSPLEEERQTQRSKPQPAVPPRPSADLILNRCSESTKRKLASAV
# PMI act satM6P = increases human PMI activity with near-saturating mannose 6-phosphate. AID 1216. activation factor at 20 µM. 0.34% of 190,000 active. coupled PMI enzyme assay, resazurin fluorescence, 20 min; active compounds read high; 1 = untreated enzyme, 0 = substrate-free blank. P34949;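 active means activation factor of 2 or more at 20 µM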
#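 Technique: Diaphorase-driven resazurin-to-resorufin fluorescence, excitation 544, emission 590 nm | Assay system: Human PMI in coupled enzyme assay | Times: Enzyme reaction with compound 20 min at room temperature | Medium: HEPES-buffered pH 7.4 with magnesium and detergent | Reagent: Mannose-6-phosphate 1.0 mM (near-saturating) plus 0.22 mM NADP+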
# Avidin fluor = avidin bead compound fluorescence profile; Avidin beads, compound fluorescence 488/530 nm, flow cytometry; active compounds read high; fluorescence (KMESF) at 10 µM; 0.38% of 220,000 active; in the data active means fluorescence above about 47
# PMI activator = activators of human phosphomannose isomerase. 0.005% of 190,000 active. P34949. purified human PMI, coupled resazurin fluorescence, 20 min; active compounds read high; 1 = vehicle control, 0 substrate-free wells. activation factor at 20 µM;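 active means activation factor of 2 or more at 20 µM, relative to plate controls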
# Diaph act CS = counter-screen for diaphorase-based assays: diaphorase activators and chemical reducers. Diaphorase/resazurin coupled assay, resorufin fluorescence, 16 min; active compounds read high; 1 = vehicle wells, 0 = NADH-free wells. activation factor at 20 µM. 0.005% of 190,000 active. AID 1229;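 active means diaphorase activity raised at least twofold by the compound at 20 µM; inactive means activation factor below 2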
#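 Material: Clostridium kluyveri diaphorase, purified enzyme; Quantity: enzyme 0.07 U/mL final; Medium: HEPES pH 7.4 buffer with MgCl2 and Tween 20; Dosing: single compound dose of 20 µM, 1% DMSO final; Schedule: 16 min reaction at room temperature; Measured by: red resorufin fluorescence at 544/590 nm excitation/emission.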
# GSH bead fluor = GSH bead compound fluorescence profile. GSH beads flow cytometry, compound fluorescence 488/530 nm; active compounds read high. 0.25% of 190,000 active. AID 1776. fluorescence (KMESF) at 10 µM; in the data active means fluorescence above about 89;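 further: glutathione beads carrying GST-tagged Bcl family fusion proteins plus one bare bead set; values are compound well signal with DMSO vehicle wells as background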
# * hit, by the source's call; · = not tested or not shown; + = active, no number. The list is not random: actives were taken first. Their share in the collection is about 1.4%.
SMILES,NCF1 inh,PMI act satM6P,Avidin fluor,PMI activator,Diaph act CS,GSH bead fluor
O=C(O)c1cc(NCc2ccccc2C(F)(F)F)ccc1N1CCOCC1,-7,0.9,52*,1,0.9,21
O=C(NCC(O)COc1ccc([N+](=O)[O-])cc1)Nc1ccccc1 (centres undefined),-6,·,6,·,·,·
Cc1ccccc1NC(=O)C(C)c1cccc(C(=O)c2ccccc2)c1 (centres undefined),-11,0.9,11,0.9,1,35
COC(=O)CSc1nnc(SCc2ccc(OC)cc2)s1,-12,1,50*,1.1,0.9,26
CCOC(=O)/C(=N\Nc1ccc(Br)cc1)N1CCN(c2ccccc2OC)CC1,-1,2.4*,8,1.8,0.9,14
Cc1ccccc1-n1sc2cc(F)ccc2c1=O,102*,0.2,2,-0.1,0.9,7
COc1ccc(OC)c(NC(=O)CSc2nc3ccccc3c3nc4ccccc4n23)c1,79*,1.1,16,0.8,0.9,7
O=C(Nc1ccsn1)c1ccc(Cl)cc1Cl,-5,·,7,·,·,·
CC(=O)Nc1cccc(NC(=O)CSc2nnc(Cc3cccn3C)n2-c2ccc(F)cc2)c1,-16,0.9,12,0.9,0.9,23
O=C(Nc1cccc(-c2nc3ncccc3o2)c1)c1sc2ccccc2c1Cl,67*,1,8,0.8,1,65
COc1cc(C2/C(=C(/O)c3ccc(OCC(C)C)cc3)C(=O)C(=O)N2CCN(C)C)ccc1O (centres undefined),-3,0.9,8,1,0.9,262*
CC(=O)Nc1cccc(C(=O)NCC2(N3CCCCC3)CCCCC2)c1,-11,0.9,5,0.9,0.8,10
CCC1=NNc2cccc3c(OC)ccc1c23,138*,1.2,4,1.1,0.9,2
C/C(=N\N=C(N)N)c1cccc([N+](=O)[O-])c1,6,1.1,17,1,1,8
Cc1ccc(NC(=S)Nc2ccc3nc(-c4ccccn4)c(-c4ccccn4)nc3c2)cc1C,112*,0.4,12,0.2,0.3,7
C=CCNc1nc(Nc2ccc(OC)cc2OC)nc(OCC)n1,-17,0.9,75*,0.9,0.9,26
CC1CCN(S(=O)(=O)c2cccc(C(=O)NCc3ccco3)c2)CC1,-12,1,3,1,0.9,159*
Cn1ncc(Cl)c1C(=O)N1CCOCC1,-4,0.9,8,0.9,1,13
O=C(Nc1ccc(Cl)c(C(F)(F)F)c1)C(=O)N1CCCCC1,-6,1,5,0.9,0.9,10
Cc1cc(C)n2ncc(C(=O)NCc3ccccc3)c2n1,1,1,7,1,1,264*
CSc1ccc(Cl)c(C(=O)OCC(=O)NCc2ccco2)c1,-6,1.1,11,0.9,0.8,38
Cc1[nH]c2ccccc2c1/C=N/Nc1cccc(C(=O)O)c1,-19,·,9,·,·,·
N#C/C(=C/c1ccc(N2CCOCC2)o1)C(=O)Nc1ccccc1,-14,0.9,55*,0.8,0.8,21
CCn1c(SCC(=O)Nc2ccc3c(c2)oc2ccccc23)nnc1-c1ccc(N)cc1,0,0.9,7,0.8,0.9,22
CN1CCC(NC(=O)Cc2c(F)cccc2Cl)CC1,-5,1,12,1.1,1.1,23
COc1ccc(CNCCSc2nnnn2C)c(OC)c1OC,1,1,13,1,0.9,13
COc1cc(/C=C(\NC(=O)c2ccccc2)C(=O)NCCO)c([N+](=O)[O-])cc1OC,-4,1,4,1,1,13
COc1ccc(C2CCCN2C(=O)Nc2ccc(C)c(C)c2)cc1OC (centres undefined),-10,0.9,7,0.9,0.8,25
Cn1c(=S)c2[nH]c(SCCN3CCCC3)nc2n(C)c1=O,44*,·,6,·,·,·
